Data set [1] relates to human M1 muscarinic receptor. The settings on record: ref AID: 624040; cited from earlier work.
In another data set the test system is D1 dopamine receptor. Conditions: ref AID: 504660; cited from earlier work.
Data set [2] has as its system human tyrosyl-DNA phosphodiesterase 1. Conditions: cited from earlier work; for inhibitory activity of human tyrosyl-DNA phosphodiesterase 1: ref AID 686978.
In the next data set the test system is DNA polymerase ETA. The settings on record: ref AID 588591; cited from earlier work.
For data set [3], the system named is assembly of the perinucleolar compartement. Conditions: ref AID 2427; cited from earlier work.
The next data set has as its system miRNAs. The settings on record: D4 and its derivatives; ref AID: 2289; cited from earlier work.
Data set [4] deals with posterior segregation family member (pos-1) binding to mex-3-RNA. Conditions: ref PubChem AID: 1964; cited from earlier work.
Data set [5] has as its system 5′UTR stem-loop driven prion protein mRNA translation in H4 neuroglioblastoma cells. The settings on record: D4 and its derivatives, ref AID: 1814; cited from earlier work.
Data set [6] concerns respiratory syncytial virus (RSV). The settings on record: ref AID: 2410; cited from earlier work.
A further data set relates to HIV. The settings on record: ref AID:651610; cited from earlier work.
Data set [7] has as its system ELG1-dependent DNA repair. The settings on record: PubChem / in-house qHTS cross-activity, AID not given; cited from earlier work. On the technique in general: qHTS replaces the single test concentration by a dilution series.
Data set [8] concerns HCV-WT (wild-type HCVcc) in Huh7.5.1 cells. Description: 2-part HCV-WT infection assay with HCV core immunofluorescence staining. The format is cell-based, Hepatitis C virus. Conditions: for higher potency at part-2 compared to part-1: HCV-WT 2-part infection assay. In outline:
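Huh7.5.1 cells (3,000/well) were infected with wild-type J6/JFH1 HCVcc at 0.05 moi, with test compound added at infection in 1:3 serial dilutions from 30 μM (part 1). After 48 h, the media were moved onto fresh Huh7.5.1 cells (part 2) and infected for 48 h. Cells were stained with anti-core 6G7 mAb, an Alexa Fluor 488 secondary and Hoechst, then imaged. Core-positive cell percentages were normalized to DMSO and plotted as concentration-response curves.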

For a further data set, the system named is HCV life cycle. The format is cell-based, Hepatitis C virus. The settings on record: designated from HCVsc, HCVpp and HCV replicon inhibition (>50% = significant). Background: A replicon is a self-replicating genome or part of one, used to study replication in cells.
The next data set relates to HCVsc. Description: HCV single-cycle infection assay. It is filed as cell-based, Hepatitis C virus. The settings on record: significant = more than 50% decrease. In outline:
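Single-round defective HCV particles were made by replicon trans-packaging. These particles infect and replicate but cannot assemble new virions. Luciferase signal was read 48 h after compound treatment, with cyclosporin A as positive control.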

Another data set has as its system HCVpp-1a. The format is cell-based, Hepatitis C virus.
Data set [9] in a line: Rat liver microsomal stability. It is filed as in vitro ADME. Conditions: for Microsomal t1/2: rat liver microsomes, 37°C, NADPH. A general note: Microsomes from liver hold many membrane-bound enzymes, among them those of drug oxidation.
A further data set in a line: Permeability. The format is physicochemical.
A further data set is described as follows: Aqueous solubility. It is filed as physicochemical.
The test system of data set [10] is HCV-Cre in Huh7.5.1LoxPGluc cells. Description: HCV-Cre/LoxPGluc cell-based HCV infection qHTS assay. Details: species or system Hepatitis C virus. Conditions: primary screen, luciferase 48 h. In short, it runs like this:
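Huh7.5.1LoxPGluc cells carry a Cre-activated Gaussia luciferase and are kept in DMEM with 10% FBS at 37 °C and 5% CO2. Cells (750/well) were plated overnight, then given test compound and HCV-Cre at ~0.05 m.o.i. Five plates were run: DMSO plus 0.34, 1.7, 8.5 and 42 μM. Luciferase was read at 48 h. Responses were normalized to 10 μM cyclosporin A (100%) and DMSO (0%), and EC50 was fitted by nonlinear regression.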

Structures are written as SMILES. Values after ≈ are worked out from the molar mass of the structure shown.

Consider 34 molecules from paper PMC4684727 (Antiviral research, 2015).

Turning to `CCN1CCN(c2ccc(NC(=O)c3cccc(OCc4ccccc4)c3)cc2)CC1` [B5], in data set [1], the “activity against human M1 muscarinic receptor” value is reported as “showed activities”. The “activity against D1 dopamine receptor” value with D1 dopamine receptor is “showed activities”. `COC(=O)C1=C(c2ccc(-c3ccccc3)c(F)c2)C[C@@H]2CC[C@H]1N2C(=O)NCc1cccc2ccccc12` [D1]: the “inhibitory activity of human tyrosyl-DNA phosphodiesterase 1” value in [2] is “showed inhibitory activity”. Take `N#C/C(=C\Nc1ccc2cn[nH]c2c1)c1nc(-c2ccccc2)cs1` [D2]: the “inhibitory activity of human tyrosyl-DNA phosphodiesterase 1” value in data set [2] was “showed inhibitory activity”. Take `Cn1c(=O)c2c(nc(SCC(=O)NCc3ccc4c(c3)OCO4)n2Cc2ccc(Cl)cc2)n(C)c1=O` [D3]: the “inhibition of DNA polymerase ETA” value in the data set on DNA polymerase ETA is recorded as “inhibitor”. Moreover, in [3], the “inhibition of assembly of the perinucleolar compartement” value is on record as “inhibited the assembly”. On to `CCNC(=S)/N=C(\N)Nc1nc(C)c2cc(C)ccc2n1` [D4], for which, in the data set with miRNAs, the “modulation of miRNAs” value is on record as “potent modulators”. Besides, in data set [4], the “targeting pos-1 binding to mex-3-RNA” value is “targets”. Moreover, in data set [5], the “activation of 5′UTR stem-loop driven prion protein mRNA translation” value is “activators”.

In the case of `Cc1c(NC(=O)c2cc3c(s2)-c2ccccc2OC3)cccc1[N+](=O)[O-]` [D5], in [2] (PubChem / in-house qHTS cross-activity, AID not given), the “inhibitory activity against human TDP1” value is on record as “showed inhibitory activities”. Besides, the “inhibition of RSV” value in data set [6] was “inhibitor”. In the data set on HIV, the “inhibition of HIV” value is given as “inhibitor”. Besides, the “inhibitory activity against ELG1-dependent DNA repair” value in data set [7] is reported as “showed inhibitory activities”.

With `Cc1ccc(C)c2nc(SCC(=O)N3CCCc4ccccc43)c(C#N)cc12` [D7], the “higher potency at part-2 compared to part-1” value in data set [8] is recorded as 10–50 fold.

For `N=c1c(C(=O)NCc2ccc3c(c2)OCO3)cc2c(=O)n3ccccc3nc2n1Cc1cccnc1` [MLS000040412-01], the Life cycle stage entry with HCV life cycle is “entry inhibitors”. In the data set on HCVsc, the “inhibition in HCVsc assay” value is given as “significant inhibition”. In addition, the “inhibition in HCVpp assay” value in the data set on HCVpp-1a is “less than 50%”. A word on the Solubility: it is the concentration that dissolves in the medium under given conditions. A high value points to much dissolved substance. On to `CCN1CCN(CCCOc2ccc(-c3ccccc3)cc2)CC1` [MLS000049859-01], for which, in data set [9], the “Microsomal t1/2” value worked out at 7.9 m and the “half-life (t1/2) in rat microsomes” value worked out at 7.9 min. In “Permeability”, the Permeability is more than 2183.0 ×10⁻⁶ cm/s. Moreover, in “Aqueous solubility”, the Solubility was more than 48.0 µg/mL. The Life cycle stage entry with HCV life cycle is “Entry”.

What is called EC50 is the concentration giving half of the maximal effect. Molecule `CCCCCn1c(=O)[nH]c2cc(C(=O)NCCCN3CCCCC3)ccc2c1=O` [MLS000086763-01] displayed an EC50 in data set [10] of 10 µM. In [10], `O=C(NCCCN1CCCCC1)c1ccc2c(=O)n(CCc3ccccc3)c(=O)[nH]c2c1` [MLS000086784-01] had an EC50 of 6.31 µM. Same read-out and setting: next, `Cc1ccccc1-c1nc(CN2CCC(C(=O)NCc3cccnc3)CC2)c(C)o1` [MLS000095186-01]: 5.01 µM; `Cc1ccccc1-c1nc(CN2CCC(C(=O)NCC3CCCO3)CC2)c(C)o1` (centres unmarked) [MLS000095190-01]: more than 100 µM. Same read-out and setting: the value for `Cc1ccccc1-c1nc(CN2CCC(C(=O)NCCC3=CCCCC3)CC2)c(C)o1` [MLS000095191-01] was 6.31 µM; that for `Cc1ccccc1-c1nc(CN2CCC(C(=O)NCCCN3CCCC3)CC2)c(C)o1` [MLS000095192-01] was 14.1 µM; that for `Cc1oc(-c2ccc(Cl)cc2)nc1CN1CCCC(C(=O)NCCCN2CCCC2=O)C1` (centres unmarked) [MLS000117605-01] was 11.2 µM. Still for that read-out and setting: the value for `CCCCCn1c(=O)[nH]c2cc(C(=O)NC3CCN(Cc4ccccc4)CC3)ccc2c1=O` [MLS000519908-01] was more than 100 µM; that for `CC1CCN(CCCNC(=O)c2ccc3c(=O)n(CCc4ccccc4)c(=O)[nH]c3c2)CC1` [MLS000519916-01] was 8.91 µM; that for `CC1CCCCN1CCCNC(=O)c1ccc2c(=O)n(CCc3ccccc3)c(=O)[nH]c2c1` (centres unmarked) [MLS000519917-01] was 3.98 µM. Take `COc1ccc(CN2CCC(N(CCc3ccccc3)Cc3ccccc3)CC2)c(OC)c1.O=C(O)C(=O)O` [MLS000662842-01]: in data set [9], the “Microsomal t1/2” value is given as 2.3 m and the “half-life (t1/2) in rat microsomes” value turned out to be 2.3 min. The Solubility in the data set “Aqueous solubility” was determined as 49.3 µg/mL. For the same molecule, the Life cycle stage entry in the data set with HCV life cycle is on record as “Assembly/secretion”. With `O=C(Nc1ccc(S(=O)(=O)Nc2ccccc2)cc1)c1ccc(CN2CCOCC2)cc1` [MLS000714550], the “inhibition of HCV core-positive cells, part-1 versus part-2” value in [8] (compounds 1:3 dilutions from 30 μM, 48 h per part) is listed as “decreased similarly in both parts”. As for `Cc1cc(SCC(=O)c2ccccc2)n2ncc(-c3ccccc3)c2n1` [MLS000763045-01], in data set [8], the “higher potency at part-2 compared to part-1” value is recorded as 10–50 fold. For `CCCCCn1c(=O)[nH]c2cc(C(=O)NCCCN3CCC(C)CC3)ccc2c1=O` [MLS000876570-01], the response in data set [10] was half-maximal at 4.47 µM (EC50). Also, in [9], the “Microsomal t1/2” value was more than 30.0 m and the “half-life (t1/2) in rat microsomes” value is “greater than 30 min”. In “Permeability”, the Permeability was less than 30.9 ×10⁻⁶ cm/s. The molecule also gave a Solubility in “Aqueous solubility” of more than 59.0 µg/mL. The Life cycle stage entry with HCV life cycle is on record as “Entry”.

As for `Cc1ccccc1-c1nc(CN2CCC(C(=O)NCCCN3CC(C)CC(C)C3)CC2)c(C)o1` (centres unmarked) [MLS000877128-01], the midpoint of the response in data set [10], the EC50, lay at 1.26 µM. Further, the Permeability in the data set “Permeability” was determined as 489.1 ×10⁻⁶ cm/s. The Solubility in the data set “Aqueous solubility” came to 53.9 µg/mL (≈ 115 µM). The Life cycle stage entry in the data set on HCV life cycle is “Entry”. In the case of `Cc1oc(-c2ccc(Cl)cc2)nc1CN1CCC(C(=O)NCCCN2CCCC2=O)CC1` [MLS000878431-01], the EC50 in data set [10] was 22.4 µM. For the molecule `CCOC(=O)c1cc2c(=O)n3ccccc3nc2n(CCCOC)c1=NC(=O)C(C)(C)C` [MLS000879011-01], the Life cycle stage entry with HCV life cycle is reported as “entry inhibitors”. `Cc1ccccc1-c1nc(CN2CCC(C(=O)NCCN3CCOCC3)CC2)c(C)o1` [MLS000913230-01] yielded an EC50 in data set [10] of more than 100 µM.

Turning to `CCC1CCCCN1CCCNC(=O)C1CCN(Cc2nc(-c3ccc(Cl)cc3)oc2C)CC1` (centres unmarked) [MLS000913279-01], it took 1.41 µM to reach a half-maximal effect in [10] (EC50). On the same count and under the same terms, next, `CCCCCn1c(=O)[nH]c2cc(C(=O)NCCCN3CCCCC3CC)ccc2c1=O` (centres unmarked) [MLS000948303-01]: 7.08 µM; `CCC1CCCCN1CCCNC(=O)c1ccc2c(=O)n(CCOC)c(=O)[nH]c2c1` (centres unmarked) [MLS000948314-01]: more than 100 µM.

With `CCCCCn1c(=O)[nH]c2cc(C(=O)NCCN3CCCCC3C)ccc2c1=O` (centres unmarked) [MLS000948325-01], the EC50 in data set [10] was 22.4 µM. Turning to `COc1ccc(CCNC(=O)c2cc3c(=O)n4ccccc4nc3n(C3CCCCC3)c2=N)cc1` [MLS001139315-01], in the data set with HCV life cycle, the Life cycle stage result was “entry inhibitors”.

In the case of `COc1ccc(CCNC(=O)c2cc3c(=O)n4ccccc4nc3n(CCCN3CCOCC3)c2=N)cc1` [MLS001139388-01], the Life cycle stage entry in the data set on HCV life cycle was “entry inhibitors”. For `CC(NC(=O)c1cc2c(=O)n3ccccc3nc2n(CC2CCCO2)c1=N)c1ccccc1` (centres unmarked) [MLS001217747-01], the Life cycle stage entry in the data set with HCV life cycle was “entry inhibitors”. Moreover, in the data set on HCVsc, the “inhibition in HCVsc assay” value is reported as “significant inhibition”.
